Shown are actives, neighbours in structure and some others; about 3.1% of the full set was active somewhere.
UBC13 polyUb – human UBC13 polyubiquitination inhibition; P61088; AID 485273; inhibition, % at 20 µM; UBC13 polyubiquitin chain formation, TR-FRET; hit rate 0.47% among 330,000; in the data active = inhibition above about 45%, passing the limit was not always enough
SENP8 block-1 – SENP8 (human) protease inhibition. recombinant SENP8, Nedd8 substrate fluorescence. inhibition, % at 20 µM. hit rate 0.64% among 360,000; in the data active = inhibition mostly above about 40%, no sharp cut-off; inactive = mostly below about 27%
Apaf-1 inh – inhibitors of human Apaf-1 apoptosome; hit rate 0.71% among 330,000; reconstituted apoptosome caspase-3 activity, DEVD-Rh110 fluorescence; inhibition, % at 20 µM; active = inhibition of at least 40% at 20 µM
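Material: reconstituted apoptosome with Apaf-1, cytochrome c, caspase-9, procaspase-3, dATP. Technique: Rh110 fluorescence intensity. Buffer or medium: pH 7.5 Hepes buffer with CHAPS, BSA, DTT. Times: 30 min plus 50 min, RT.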
SENP7 inh – blocks the human protease SENP7 | recombinant SENP7, Z-RLRGG-aminoluciferin luminescence, 40 min | inhibition, % at 5 µM | hit rate 1.5% among 330,000;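 active = inhibition above about 50% at the single test dose, limit read from the data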
SENP8 block-2 – SENP8 protease inhibition; Q96LD8; purified SENP8, Z-RLRGG-aminoluciferin cleavage, luminescence; inhibition, % at 10 µM; hit rate 1.2% among 330,000; in the data active = inhibition above about 50%
SENP6 block – blocks the human protease SENP6 | Q9GZR1 | Recombinant SENP6 catalytic domain, aminoluciferin luminescence | inhibition, % at 10 µM | hit rate 1.8% among 330,000;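 active = inhibition above about 50% at the single tested dose, limit read from the data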
SENP8 conf – confirmation of human SENP8 protease inhibitors; hit rate 40% among 6,200; shares compounds with SENP7 inh; Recombinant SENP8, Z-RLRGG-aminoluciferin luminescence, 60 min; inhibition, % at 12.5 µM;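 active = mean inhibition across replicates above about 50%, limit read from the data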
SENP6 conf – confirmation of human SENP6 protease inhibitors; inhibition, % at 12.5 µM; AID 488915; shares compounds with SENP7 inh; hit rate 58% among 6,200; recombinant SENP6, Z-RLRGG-aminoluciferin luminescence
SENP7 conf – human SENP7 inhibition, confirmed | shares compounds with SENP7 inh | recombinant SENP7, Z-RLRGG-aminoluciferin luminescence, 40 min | inhibition, % at 12.5 µM | hit rate 69% among 6,200 | AID 488917
Casp3 SENP sel – inhibits human caspase-3 in SENP selectivity test; purified caspase-3, Z-DEVD-aminoluciferin luminescence, 60 min; hit rate 60% among 6,200; shares compounds with SENP7 inh; inhibition, % at 12.5 µM; AID 488918;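 active = mean inhibition above about 50%, limit read from the data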
SENP luc ctr – counter-screen for SENP inhibitors: luminescence interference; AID 488919; shares compounds with SENP7 inh; inhibition, % at 12.5 µM; Pre-incubated SENP8/Z-RLRGG-aminoluciferin, luciferase luminescence interference; hit rate 39% among 6,200;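 active = mean inhibition above about 50% when retested at one dose, limit read from the data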
Hits are given with their value; i = inactive; nt = not tested or not shown.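 Rule for the calls, unless noted: active = mean inhibition above about 50% in the one-dose retest (limit read from the data); inactive = the rest.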

SMILES | UBC13 polyUb | SENP8 block-1 | Apaf-1 inh | SENP7 inh | SENP8 block-2 | SENP6 block | SENP8 conf | SENP6 conf | SENP7 conf | Casp3 SENP sel | SENP luc ctr
COc1cccc(C(O)c2nc(-c3ccc(OC)nc3)cs2)c1 (stereo not drawn) | nt | i | nt | nt | nt | nt | nt | nt | nt | nt | nt
CCCCOCCCNC(=O)C[C@@H]1C[C@@]2(C(=O)OCC)CCCC=C2N(Cc2ccc(Cl)cc2Cl)C1=O | nt | i | nt | nt | nt | nt | nt | nt | nt | nt | nt
Cc1ccc(-n2c(C)cc(/C=C3\SC(=O)NC3=O)c2C)cc1 | i | i | i | i | i | i | nt | nt | nt | nt | nt
COc1ccc(C(=O)Nc2ccc(S(=O)(=O)N3CCOCC3)cc2)cc1OC | i | i | i | i | i | i | nt | nt | nt | nt | nt
COc1cc(OC)c(C(=O)Nc2cc(S(=O)(=O)N3CCOCC3)ccc2N2CCOCC2)cc1OC | nt | i | nt | nt | nt | nt | nt | nt | nt | nt | nt
CC1(c2nnnn2Cc2ccccc2)CCC(=O)N1Cc1cccnc1 (stereo not drawn) | nt | i | nt | nt | nt | nt | nt | nt | nt | nt | nt
COC(=O)CN1C(=O)CSc2ccc(S(=O)(=O)N3CCC(C)CC3)cc21 | nt | i | nt | nt | nt | nt | nt | nt | nt | nt | nt
CCCCCc1c(-c2ccc(OC)cc2)ncn1CCc1ccccc1OC | nt | i | nt | nt | nt | nt | nt | nt | nt | nt | nt
O=C(NNC(=O)c1ccc(NC(=O)c2ccccc2)cc1)c1ccc(F)cc1 | i | i | i | i | i | i | nt | nt | nt | nt | nt
CN(C)C(=O)CCc1ccc2c3c([nH]c2c1)[C@]1(CCC2CCCC2)[C@@H](C(=O)N2CCOCC2)C[C@H](CC(=O)NCCCn2ccnc2)C(=O)N1CC3 | nt | i | i | i | nt | nt | nt | nt | nt | nt | nt
COc1ccc2c(c1)CCc1c(C(=O)NCC(C)C)noc1-2 | i | i | i | 51 | i | 71 | i | i | 81 | 57 | i
C/C(CC(C)C)=N/Nc1ccc([N+](=O)[O-])cc1[N+](=O)[O-] | i | i | i | i | i | i | nt | nt | nt | nt | nt
COC(=O)Nc1ccc(OCc2ccccc2)cc1 | i | i | i | i | i | 73 | 53 | 51 | 82 | 63 | i
CN(C)C(CNc1ccc(S(C)(=O)=O)cc1[N+](=O)[O-])c1ccccc1 (stereo not drawn) | i | i | i | i | i | 65 | i | i | i | i | i
Cn1cccc1/C=C1\Cc2ccccc2C1=O | i | i | i | 93 | 92 | i | 66 | 91 | 99 | 93 | i
O=c1c2c(nc3cc(-c4ccccc4)[nH]n13)CCC2 | i | i | i | i | i | 57.2 | i | i | i | i | i
Cc1ccccc1/C=C\c1nc2ccccc2c(=O)[nH]1 | i | i | i | 85 | 69 | 76 | i | i | 62 | i | i
O=C(Oc1ccc2c(c1)OCO2)c1ccc(F)cc1Cl | i | i | i | 88.3 | 75.0 | 91.3 | 73.2 | 83.7 | 97.3 | 77.2 | 75.0
Cc1ccc(-n2nnc(-c3nccn3C)n2)cc1 | i | i | i | 87 | 86 | 84 | 90 | 90 | 100 | 97 | 90
c1c2c(cc3sc(N4CCOCC4)nc13)OCO2 | i | i | i | 89 | 76 | 60 | 85 | 86 | 99 | 95 | 88
COc1ccc2occ(C(=O)c3ccc(N)cc3)c2c1 | i | i | i | 53 | i | i | 55 | 54 | 82 | i | 65
CN(C)c1ccc(C=C2SC(=S)NC2=O)cc1 | nt | i | nt | nt | nt | nt | nt | nt | nt | nt | nt
Cc1ccc2nc(N3C(=O)C(O)=C(C(=O)c4ccc(C)o4)C3c3ccco3)sc2c1 (stereo not drawn) | i | i | i | 76 | 64 | 78 | nt | nt | nt | nt | nt

Source: PubChem (Sanford-Burnham Center for Chemical Genomics)
